Assay results published in ChEMBL document CHEMBL3871270, “Structural and Biochemical Characterization of the Interaction of Tubulin with Potent Natural Analogues of Podophyllotoxin” (J Nat Prod, 2016).
Activity calls are given as the source filed them. No cut-off for these calls is given here.

How the values were obtained:
[1] = Cell cycle arrest in human A549 cells assessed as decrease in G1 phase population at 100 nM after 20 hrs by propidium iodide staining based flow cytometry; assay type: functional
How it was run: (§1)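 A549 cells were grown for 20 h with compound across 20 nM to 25 μM. DMSO was the negative control and paclitaxel (30−50 nM) the positive control. The percentage of cells in each cell-cycle phase was determined from flow cytometry DNA histograms.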

[2] = (§2) Inhibition of 2-methoxy-5-(2,3,4-trimethoxyphenyl)-2,4,6-cycloheptatrien-1-one binding to colchicine binding site of tubulin (unknown origin) by fluorescence spectroscopic analysis; set-up: species or system Homo sapiens
How it was run: (§3)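 Tubulin binding constants (Kb) were obtained from a competition assay against the colchicine-site fluorescent probe MTC, assuming 1:1 stoichiometry.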

Homo sapiens [3] = organism: Homo sapiens; test: as §2; how it was run: as §3
Homo sapiens [4] = organism: Homo sapiens; test: Inhibition of 2-methoxy-5-(2,3,4-trimethoxyphenyl)-2,4,6-cycloheptatrien-1-one binding to colchicine binding site of tubulin (unknown origin) at 10 uM by fluorescence assay
How it was run: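 Fluorescence emission spectra were recorded at 350 nm excitation for 10 μM purified tubulin plus 10 μM MTC (a colchicine-site probe), with 10 μM test compound. Reference spectra were MTC with tubulin alone and MTC alone. The result is the percent decrease in MTC fluorescence.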

[5] = Cytotoxicity against human A549 cells assessed as decrease in cell viability after 48 hrs by MTT assay; assay type: functional, cell-based; conditions: A549, 48 h
How it was run: (§4)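 A549 lung and A2780 ovarian human carcinoma cells were treated for 48 h, and viability was read by MTT assay. IC50 values are given as mean ± standard error of three independent experiments.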

Homo sapiens [6] = organism: Homo sapiens; test: Binding affinity to tubulin alpha/beta dimer (unknown origin) at 100 uM by STD-NMR method
Homo sapiens [7] = organism: Homo sapiens; test: Binding affinity to tubulin alpha/beta dimer (unknown origin) by TR-NOESY NMR spectroscopy
A549 [8] = test: Binding affinity to alpha-tubulin in human A549 cells assessed as induction of microtubule depolymerization by measuring formation of abnormal type 4 spindles at 100 nM after 24 hrs by immunofluorescence microscopy; assay type: cell-based
How it was run: (§5)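 A549 cells were exposed to compound or DMSO vehicle for 24 h. They were then stained with DM1A anti-α-tubulin monoclonal antibody for microtubules and Hoechst 33342 for DNA. Cytoplasmic microtubule networks and mitotic spindle morphology, including abnormal type IV ball-shaped spindles, were examined by immunofluorescence microscopy.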

Homo sapiens [9] = organism: Homo sapiens; test: Inhibition of tubulin assembly (unknown origin) assessed as decrease in pelleted microtubules up to 30 uM after 20 mins
How it was run: (§6)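 Purified tubulin was assembled at 30 μM, above its 3.3 μM critical concentration, in the presence of compound. The resulting microtubules were pelleted by mild centrifugation to quantify assembly.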

[10] = Cytotoxicity against human A2780 cells assessed as decrease in cell viability after 48 hrs by MTT assay; assay type: functional, cell-based; conditions: A2780, 48 h; how it was run: as §4
[11] = Cell cycle arrest in human A549 cells assessed as accumulation at G2/M phase at 100 nM after 20 hrs by propidium iodide staining based flow cytometry; assay type: functional; how it was run: as §1
Homo sapiens [12] = organism: Homo sapiens; test: Inhibition of tubulin assembly (unknown origin) assessed as decrease in pelleted microtubules up to 40 uM after 20 mins; how it was run: as §6
Homo sapiens [13] = organism: Homo sapiens; test: Binding affinity to tubulin alpha/beta dimer (unknown origin) at 300 uM by STD-NMR method
[14] = Cell cycle arrest in human A549 cells assessed as accumulation at G2/M phase at 25 uM after 20 hrs by propidium iodide staining based flow cytometry; assay type: functional
How it was run: (§7)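 A549 cells grown 20 h with compound across 20 nM to 25 μM; DMSO as negative and paclitaxel (30−50 nM) as positive control; DNA content histograms by flow cytometry give percent of cells in each cell cycle phase.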

A549 [15] = test: Binding affinity to alpha-tubulin in human A549 cells assessed as induction of microtubule depolymerization by measuring formation of abnormal type 4 spindles at 50 uM after 24 hrs by immunofluorescence microscopy; assay type: cell-based
How it was run: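 A549 cells exposed 24 h, DMSO vehicle control; microtubules stained with DM1A anti-α-tubulin monoclonal antibody and DNA with Hoechst 33342; cytoplasmic microtubule network and mitotic spindle morphology scored by immunofluorescence microscopy.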

[16] = Cell cycle arrest in human A549 cells assessed as decrease in G1 phase population at 25 uM after 20 hrs by propidium iodide staining based flow cytometry; assay type: functional; how it was run: as §7
A549 [17] = test: Binding affinity to alpha-tubulin in human A549 cells assessed as induction of microtubule depolymerization by measuring formation of abnormal type 4 spindles at 1 uM after 24 hrs by immunofluorescence microscopy; assay type: cell-based; how it was run: as §5
[18] = Cell cycle arrest in human A549 cells assessed as accumulation at G2/M phase at 1 uM after 20 hrs by propidium iodide staining based flow cytometry; assay type: functional; how it was run: as §1
[19] = Cell cycle arrest in human A549 cells assessed as decrease in G1 phase population at 1 uM after 20 hrs by propidium iodide staining based flow cytometry; assay type: functional; how it was run: as §1

Row | Compound | Activity [1] | Kd [2] | Kb (Homo sapiens [3]) | inhibition (Homo sapiens [4]) | IC50 [5] | Activity (Homo sapiens [6]) | Activity (Homo sapiens [7]) | Activity (A549 [8]) | inhibition (Homo sapiens [9]) | IC50 [10] | Activity [11] | inhibition (Homo sapiens [12]) | Activity (Homo sapiens [13]) | Activity [14] | Activity (A549 [15]) | Activity [16] | Activity (A549 [17]) | Activity [18] | Activity [19]
1 | COc1ccc([C@@H]2c3cc4c(c(OC)c3C[C@H]3COC(=O)[C@@H]32)OCO4)cc1OC | Active | 850 nM | 11.8 ×10⁵ /M | 43% | 33 nM | Active | Active | Active | Active | 84 nM | Active | – | – | – | – | – | – | – | –
2 | COc1cc([C@@H]2c3cc4c(cc3[C@H](O)[C@H]3COC(=O)[C@H]23)OCO4)cc(OC)c1OC [PODOFILOX] | – | 54 nM | 185 ×10⁵ /M | 68% | 15 nM | – | – | Active | – | 18 nM | 70 to 80% | > 80% | Active | – | – | – | – | – | –
3 | COc1cc([C@@H]2c3cc4c(cc3[C@H](OC(C)=O)[C@H]3COC(=O)[C@H]23)OCO4)cc(OC)c1OC | Active | 58 nM | 170 ×10⁵ /M | 65% | 25 nM | Active | – | Active | – | 34 nM | Active | > 80% | – | – | – | – | – | – | –
4 | COc1c2c(cc3c1OCO3)[C@@H](c1ccc3c(c1)OCO3)[C@@H]1C(=O)OC[C@@H]1C2 | – | – | – | Active | 8670 nM | – | – | – | – | 12900 nM | – | – | – | Active | Active | Active | – | – | –
5 | COc1cc(C2=C3C(=O)OC[C@@H]3[C@@H](OC(C)=O)c3cc4c(cc32)OCO4)cc(OC)c1OC | – | – | – | 17% | 263 nM | – | – | – | Active | 587 nM | – | – | – | – | – | – | Active | Active | Active
